PAFAH2 FP inh: PAFAH2 (human) inhibition; Q99487; recombinant PAFAH2, FP-rhodamine activity probe, fluorescence polarization; inhibition, % at 3.39 µM; 0.99% of 340,000 active; AID 492956;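 active means inhibition above the mean over all tested compounds plus 3 SD, cut at about 30% in these data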;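 further: inhibitors block probe labeling of enzyme so polarization drops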
ARFGAP1 inhibitor: inhibits rat ARF GTPase activating protein 1; Arfgap1-stimulated ARF1 GTP hydrolysis, GDP FP detection; inhibition, % at 16.5 µM; 0.26% of 360,000 active;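 active means inhibition above a per-plate limit, mean inhibition of low control wells plus 3 SD, cut at about 25% in these data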
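Material: truncated rat Arfgap1 GAP domain; Incubation: compound-enzyme preincubation 20 min, reaction 120 min, detection 60 min, 25 °C; Read-out: percent inhibition of Arfgap1-stimulated GTP hydrolysis; Technique: FP, GDP Alexa 633 tracer displaced from anti-GDP antibody, 620/688 nm; Controls: No-Arfgap1 wells (100%) versus DMSO full-reaction wells (0%); Replication: single well per compound.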
ASAP1 GAP inh: blocks human ASAP1-stimulated Arf1 GTP hydrolysis; GDP FP detection; inhibition, % at 16.5 µM; Q9ULH1; 0.19% of 360,000 active; AID 624377; in the data active means inhibition above about 25%
Target sequence (Q9ULH1 325-724 limits assumed): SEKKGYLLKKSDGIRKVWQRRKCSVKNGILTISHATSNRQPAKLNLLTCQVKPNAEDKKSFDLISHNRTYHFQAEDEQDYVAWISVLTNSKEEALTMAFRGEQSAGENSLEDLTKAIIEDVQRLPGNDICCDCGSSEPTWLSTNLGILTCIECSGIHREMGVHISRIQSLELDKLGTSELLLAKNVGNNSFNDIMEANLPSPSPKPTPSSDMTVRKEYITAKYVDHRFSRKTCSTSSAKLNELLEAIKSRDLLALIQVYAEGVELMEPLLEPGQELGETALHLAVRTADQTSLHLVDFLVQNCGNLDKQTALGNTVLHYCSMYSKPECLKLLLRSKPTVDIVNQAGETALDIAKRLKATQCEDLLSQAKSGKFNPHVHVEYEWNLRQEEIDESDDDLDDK
pPAFAH FP inh: pPAFAH (human) enzyme inhibition. recombinant pPAFAH, FP-rhodamine probe fluorescence polarization. inhibition, % at 3.39 µM. 1.5% of 330,000 active;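 active means inhibition above the mean inhibition across the screen plus 3 SD, cut at about 25% in these data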;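 further: inhibitors block binding of the rhodamine activity-based probe so polarization drops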
PAFAH1B3 FP inh: blocks human PAF acetylhydrolase 1B catalytic subunit 3; recombinant PAFAH1B3, FP-rhodamine probe, fluorescence polarization; inhibition, % at 3.39 µM; 0.28% of 340,000 active;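 active means inhibition above the screen-wide average of all tested compounds plus 3 SD, cut at about 25% in these data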
PAFAH1B2 FP inh: inhibitors of human PAFAH1B2 | P68402 | recombinant PAFAH1B2, FP-rhodamine activity probe, fluorescence polarization | inhibition, % at 3.39 µM | 1.2% of 340,000 active | AID 492953;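 active means inhibition above the mean of all tested compounds plus 3 SD, cut at about 24% in these data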
Target sequence (P68402 whole entry, looked up): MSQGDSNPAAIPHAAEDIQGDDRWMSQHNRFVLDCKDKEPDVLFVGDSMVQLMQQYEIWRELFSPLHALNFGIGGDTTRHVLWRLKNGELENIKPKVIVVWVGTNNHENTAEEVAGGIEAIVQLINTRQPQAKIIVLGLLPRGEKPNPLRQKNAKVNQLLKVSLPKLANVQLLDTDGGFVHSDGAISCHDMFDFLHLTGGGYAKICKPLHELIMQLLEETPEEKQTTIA
ASAP1 GAP conf: ASAP1 inhibition confirmed; shares compounds with ASAP1 GAP inh; ASAP1-stimulated Arf1 GTPase, GDP fluorescence polarization; inhibition, % at 16.5 µM; 37% of 620 active;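 active means mean inhibition over triplicates exceeds the hit threshold derived for the earlier primary screening run, cut at about 25% in these data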
ARFGAP1 confirm: rat ARFGAP1 inhibition, confirmed. shares compounds with ARFGAP1 inhibitor. ARFGAP1-stimulated ARF1 GTP hydrolysis, GDP tracer FP. inhibition, % at 16.5 µM. 30% of 890 active. AID 651608;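 active means average inhibition over triplicates above the hit cutoff set in the earlier primary screen, cut at about 25% in these data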
A number is an active result; – = inactive; · = no result shown; + = active, no number. Most compounds without a hit are left out; they make up all but 2.7% or so of the library.

SMILES	PAFAH2 FP inh	ARFGAP1 inhibitor	ASAP1 GAP inh	pPAFAH FP inh	PAFAH1B3 FP inh	PAFAH1B2 FP inh	ASAP1 GAP conf	ARFGAP1 confirm
Cc1cc2cc(CNC(=O)Nc3ccc(Cl)c(Cl)c3)ccc2n1C	–	73.7	42.0	–	–	–	–	–
C=CCn1c(C)cc(C(=O)COC(=O)c2cncc(Br)c2)c1C	–	–	–	–	–	–	·	·
Cc1ccc(-c2ccc(/C=C3\SC(N4CCOCC4)=NC3=O)o2)cc1	–	37.0	49.4	–	–	–	115.6	87.2
Cc1cc2oc3ccc(NCCCn4ccnc4)cc3c(=O)c2cc1C	–	114.9	78.7	–	–	–	127.3	+
COc1cc(C[C@@H](CO)[C@H](CO)Cc2ccc(O)c(OC)c2)ccc1O	·	·	·	–	·	·	·	·
CCCCN(C(=O)c1ccc(S(=O)(=O)N2CCCCC2)cc1)C1CCS(=O)(=O)C1 (stereo not drawn)	–	–	–	·	–	–	·	·
COc1ccc(C(=O)N/N=C/c2ccc(OC)c(COc3c(F)c(F)cc(F)c3F)c2)cc1	–	–	–	·	–	–	·	·
CC(=O)Nc1cc(-c2ccc(N3CCN(C)CC3)cc2)cn2c(-c3cccc(C(C)=O)c3)cnc12	·	37.5	53.6	·	·	·	94.6	81.8
O=C1CC(N2CCSCC2)C(=O)N1c1ccc(F)cc1 (stereo not drawn)	–	–	–	–	–	–	·	·
O=S1(=O)C[C@@H](N2CCC(Cc3ccccc3)CC2)[C@H](COCc2ccccc2)N1	·	–	–	·	·	·	·	·
COc1ccccc1-c1csc(-n2ncc(C#N)c2N)n1	–	39.3	41.1	–	–	–	66.5	110.9
Cc1ccc2cc3cc(C(=O)NCc4ccc5c(c4)OCO5)oc3nc2c1	–	67.6	54.1	·	–	–	27.9	109.5
O=S(=O)(c1ccc(C(F)(F)F)cc1)N1CCCc2nc(-c3ccc(Br)cc3)ccc21	·	–	–	·	·	·	·	·
Cc1ccc(Cl)cc1Nc1nc(-c2sc(NC(=O)C(C)(C)C)nc2C)cs1	–	–	25	–	–	–	–	·
CC(=C1N=C(c2ccccc2)OC1=O)c1cccs1	·	–	–	·	·	·	·	·
O=c1c(Cl)c(N/N=C/c2ccc(Br)cc2)cnn1-c1ccccc1	–	43.7	42.2	–	–	–	32.5	64.6
COc1ccc(/C=N\NC(=O)c2ccc([N+](=O)[O-])cc2)cc1COc1c(F)c(F)cc(F)c1F	–	81.6	51.7	·	–	–	58.4	98.8
O=c1cc(CN2CCOCC2)c2ccc(O)c(O)c2o1	–	–	–	–	–	–	·	·
COc1ccc(N2CCN(C(=S)NCc3ccccc3)CC2)cc1	–	38.3	37.4	–	–	–	–	–
CC(=O)c1ccc(-c2cnc3c(NC=O)cc(-c4ccc(N5CCN(C)CC5)cc4)cn23)cc1	·	62.6	81.3	·	·	·	154.6	139.4
CC(=O)N1CCN(c2ccc(N3CCN(Cc4ccccc4)[C@H](C)C3)c(C)c2)[C@H](C)C1	·	–	–	·	·	·	·	·
C=CCN1C[C@H](COC(=O)c2cccc(C)c2)Oc2cccc(F)c2S1(=O)=O	·	–	–	·	·	·	·	·
COc1ccc(C(=O)Nc2nnc(SCC(=O)NC3CCCC3)s2)c(OC)c1	–	–	–	–	–	–	·	·
CC(C)(C)c1ccccc1NC(=O)Nc1nc(C(N)c2ccccc2Cl)cs1 (stereo not drawn)	·	–	–	·	·	·	·	·
Nc1nc(-c2ccco2)cs1	–	–	–	–	–	–	·	·
SMILES	PAFAH2 FP inh	ARFGAP1 inhibitor	ASAP1 GAP inh	pPAFAH FP inh	PAFAH1B3 FP inh	PAFAH1B2 FP inh	ASAP1 GAP conf	ARFGAP1 confirm
COc1ccc(NC(=O)c2cccc3c(-c4cccnc4)coc23)cc1	·	26.1	32.5	·	·	·	–	–
COc1ccc(CN2C(=O)c3cccnc3C2=O)cc1S(=O)(=O)NC(C)C	–	–	–	–	–	–	·	·
COc1ccc(NS(=O)(=O)NC(=O)c2c[nH]c3ccccc23)cc1	–	–	–	–	–	–	·	·
CC(C)C[C@H](NC(=O)c1cccs1)C(=O)N1CCC[C@H]1C(=O)NCc1ccccc1	·	–	–	·	·	·	·	·
Cc1ccc2nc(SCC(=O)N3CCC(Cc4ccccc4)CC3)nc(=O)n2c1	–	59.1	26.2	–	–	–	40.6	68.0
COc1ccc(/C=C2\Oc3cc(OCC(N)=O)ccc3C2=O)cc1OC	–	32.0	34.8	–	–	–	47.0	45.2
CCOC(=O)N1CCN(S(=O)(=O)c2ccc(OC)c(Cl)c2Cl)CC1	–	–	–	–	–	–	·	·
COc1cccc(NC(=O)Cn2nnc(C(=O)Nc3cc(Cl)ccc3OC)c2N)c1	–	137.8	76.8	–	–	–	109.2	198.8
COc1ccc(C(=O)Nc2nnc(SCC(=O)Nc3ccc(NC(C)=O)cc3)s2)c(OC)c1	–	52.2	39.0	–	–	–	82.1	122.0
COc1cccc(-n2nnc3c(=O)n(CC(=O)Nc4ccccc4C)cnc32)c1	–	–	32	–	–	–	–	·
C[C@@H]1ON(C)[C@H]2C[C@H]3c4cc(-c5ccc6c(c5)OCO6)ccc4CCN3C[C@@H]12	·	–	–	·	·	·	·	·
O=C(CNC(=O)c1ccccc1)OCc1nnc(-c2ccccc2)o1	–	–	–	–	–	–	·	·
Cc1ccc(-c2cc(C(=O)N/N=C/c3c(C)nn(-c4ccccc4)c3C)n[nH]2)s1	–	–	26	·	–	–	34	·
CCOC1=C2[C@H](c3ccccc3)N(S(=O)(=O)c3ccc(C)cc3)[C@H](C(C)C)[C@H]2C(C#N)(C#N)C(C#N)(C#N)C1	·	–	–	·	·	·	·	·
CC1CCCC(NC(=O)CNC(=O)c2cccs2)C1C (stereo not drawn)	–	–	–	–	–	–	·	·
Nc1nc(SCc2ccc(Cl)cc2Cl)nc2nc3c(cc12)CCCC3	–	47	31	–	–	–	69	68
Oc1ccc(Cl)cc1N=Nc1ccccc1	–	–	–	–	–	–	·	·
COc1ccc(CCn2c(C)c(C(C)=O)c3cc(OC(=O)c4ccco4)ccc32)cc1OC	–	–	25	–	–	–	–	·
Cn1c(=O)oc2cc(S(=O)(=O)Nc3cccc([N+](=O)[O-])c3)ccc21	–	–	–	–	–	–	·	·
Nc1cc(S(=O)(=O)O)cc2ccc(S(=O)(=O)O)cc12	–	–	–	·	–	–	·	·
Cc1[nH][nH]c(=O)c1C(c1ccc(-c2ccc(Cl)c(C(=O)O)c2)o1)c1c(C)[nH][nH]c1=O	–	24.8	41.6	·	–	–	–	–
O=C1N=C(N2CCOCC2)S/C1=C/c1ccc(-c2ccc(F)cc2)o1	–	29.6	33.5	–	–	–	57.5	49.3
CN1CCCCC(NC(=O)c2cccc(C(F)(F)F)c2)C1=O (stereo not drawn)	·	–	–	·	·	·	·	·
COc1ccc(OC)c(C=NNC(=O)NN=Cc2cc(OC)ccc2OC)c1	·	56.9	42.4	·	·	·	96.2	92.4
